Data reported in ChEMBL document CHEMBL5154713, “Illuminating a Dark Kinase: Structure-Guided Design, Synthesis, and Evaluation of a Potent Nek1 Inhibitor and Its Effects on the Embryonic Zebrafish Pronephros” (J Med Chem, 2022).

Assays:
[1] = target: CDK6/cyclin D3 (Homo sapiens) (UniProt P30281+Q00534); test: Inhibition of human full length recombinant CDK6/CyclinD3 assessed as residual activity at 1 uM using histone H1 as substrate incubated for 40 mins in presence of [gamma 33P]-ATP by radiometric scintillation counting assay relative to control; format: protein-complex assay
In short: (§1)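 Commercial radiometric panel of 50 kinases. Each recombinant human kinase was tested at a single compound concentration of 1 μM. ATP was set within 15 μM of the apparent Km for ATP for each kinase. Residual activity is relative to control and is the mean of two independent experiments.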

[2] = target: RAC-alpha serine/threonine-protein kinase (Homo sapiens) (UniProt P31749); test: Inhibition of human full length Akt1 assessed as residual activity at 1 uM using GRPRTSSFAEGKK as substrate incubated for 40 mins in presence of [gamma 33P]-ATP based radiometric scintillation counting assay relative to control; in short: as §1
Sequence of RAC-alpha serine/threonine-protein kinase (Homo sapiens) (P31749 whole entry): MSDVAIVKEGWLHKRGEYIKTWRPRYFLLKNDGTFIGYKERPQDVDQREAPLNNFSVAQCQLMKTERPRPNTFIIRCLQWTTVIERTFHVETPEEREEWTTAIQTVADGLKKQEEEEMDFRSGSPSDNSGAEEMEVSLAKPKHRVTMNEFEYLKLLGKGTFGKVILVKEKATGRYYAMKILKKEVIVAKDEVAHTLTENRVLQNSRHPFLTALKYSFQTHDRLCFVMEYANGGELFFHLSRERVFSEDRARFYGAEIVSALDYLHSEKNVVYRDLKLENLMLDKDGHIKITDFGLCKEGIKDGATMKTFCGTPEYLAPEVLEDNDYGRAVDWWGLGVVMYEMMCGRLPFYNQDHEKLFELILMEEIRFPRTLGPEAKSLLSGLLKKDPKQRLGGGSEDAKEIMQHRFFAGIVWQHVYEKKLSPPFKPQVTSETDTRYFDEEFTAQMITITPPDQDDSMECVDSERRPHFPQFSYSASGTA

[3] = target: MAP kinase-activated protein kinase 2 (Homo sapiens) (UniProt P49137); test: Inhibition of recombinant human MAPKAPK2 (46 to end residues) assessed as residual activity at 1 uM using KKLNRTLSVA as substrate incubated for 40 mins in presence of [gamma-33P]-ATP by radiometric scintillation counting method relative to control; in short: as §1
Sequence of MAP kinase-activated protein kinase 2 (Homo sapiens) (P49137 whole entry, looked up, the tested form may be a part): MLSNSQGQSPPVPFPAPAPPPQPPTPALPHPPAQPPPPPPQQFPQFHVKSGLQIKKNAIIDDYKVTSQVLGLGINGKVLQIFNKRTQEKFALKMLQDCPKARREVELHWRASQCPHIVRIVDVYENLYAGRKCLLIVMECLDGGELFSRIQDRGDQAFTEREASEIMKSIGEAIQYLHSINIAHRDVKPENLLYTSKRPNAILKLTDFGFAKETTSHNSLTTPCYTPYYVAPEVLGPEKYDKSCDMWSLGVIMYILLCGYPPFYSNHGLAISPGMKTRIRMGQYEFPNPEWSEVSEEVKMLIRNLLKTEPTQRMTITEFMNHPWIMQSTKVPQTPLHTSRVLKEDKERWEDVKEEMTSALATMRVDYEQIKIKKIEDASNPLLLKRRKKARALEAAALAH

[4] = target: T1, Serine/threonine-protein kinase Nek1 (Homo sapiens) (UniProt Q96PY6); test: Inhibition of human recombinant NEK1 (1 to 505 residues) assessed as residual activity at 1 uM using RLGRDKYKTLRQIRQ as substrate incubated for 40 mins in presence of [gamma-33P]-ATP by radiometric scintillation counting assay relative to control
T1 sequence (whole entry): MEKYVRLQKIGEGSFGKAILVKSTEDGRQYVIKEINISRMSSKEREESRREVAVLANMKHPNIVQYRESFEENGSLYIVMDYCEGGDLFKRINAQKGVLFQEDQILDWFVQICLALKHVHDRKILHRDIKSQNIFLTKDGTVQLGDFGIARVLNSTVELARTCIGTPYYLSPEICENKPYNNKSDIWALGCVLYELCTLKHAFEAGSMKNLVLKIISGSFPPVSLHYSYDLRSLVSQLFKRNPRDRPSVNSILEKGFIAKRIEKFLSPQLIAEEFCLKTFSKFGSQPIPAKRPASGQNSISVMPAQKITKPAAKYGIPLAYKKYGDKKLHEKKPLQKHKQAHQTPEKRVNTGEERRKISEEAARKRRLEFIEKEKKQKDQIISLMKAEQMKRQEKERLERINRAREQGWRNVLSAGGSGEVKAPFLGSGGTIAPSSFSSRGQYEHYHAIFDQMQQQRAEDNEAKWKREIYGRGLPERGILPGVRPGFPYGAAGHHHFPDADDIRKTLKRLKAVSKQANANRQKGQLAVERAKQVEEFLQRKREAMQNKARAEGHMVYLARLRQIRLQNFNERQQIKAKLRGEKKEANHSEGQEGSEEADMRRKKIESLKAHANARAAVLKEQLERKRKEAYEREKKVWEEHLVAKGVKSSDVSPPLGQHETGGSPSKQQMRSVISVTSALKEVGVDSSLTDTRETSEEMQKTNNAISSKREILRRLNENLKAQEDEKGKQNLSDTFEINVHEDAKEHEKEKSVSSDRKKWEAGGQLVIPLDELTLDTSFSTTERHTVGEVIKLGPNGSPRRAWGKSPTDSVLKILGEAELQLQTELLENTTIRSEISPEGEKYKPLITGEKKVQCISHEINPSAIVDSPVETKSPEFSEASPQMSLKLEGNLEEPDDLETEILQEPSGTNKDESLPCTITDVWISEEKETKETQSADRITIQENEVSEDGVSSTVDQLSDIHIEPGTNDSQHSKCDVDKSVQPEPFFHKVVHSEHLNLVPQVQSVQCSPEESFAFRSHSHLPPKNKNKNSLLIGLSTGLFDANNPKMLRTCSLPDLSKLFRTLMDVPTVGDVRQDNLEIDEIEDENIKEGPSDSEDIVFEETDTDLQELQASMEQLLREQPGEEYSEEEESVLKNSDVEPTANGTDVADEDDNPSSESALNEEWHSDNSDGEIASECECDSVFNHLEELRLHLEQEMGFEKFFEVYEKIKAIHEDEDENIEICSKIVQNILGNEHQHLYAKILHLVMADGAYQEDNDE
In short: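 Eurofins KinaseProfiler radiometric panel, compound at 1 μM, ATP at 10 μM or within 15 μM of apparent Km. For Nek1 (1−505): 8 mM MOPS pH 7.0, 0.2 mM EDTA, 250 μM peptide, 10 mM Mg acetate, [γ-33P]-ATP, 40 min at room temperature. Stopped with 0.5% phosphoric acid, filtermat spotting, scintillation counting. Mean of two independent experiments.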

[5] = target: Ephrin type-B receptor 4 (Homo sapiens) (UniProt P54760); test: Inhibition of recombinant human EphB4 (561 to end residues) assessed as residual activity at 1 uM using poly(Glu, Tyr) 4:1 as substrate at 40 mins in presence of [gamma-33ATP] by scintillation counting based radiometry assay relative to control; in short: as §1
Sequence of Ephrin type-B receptor 4 (Homo sapiens) (P54760 whole entry): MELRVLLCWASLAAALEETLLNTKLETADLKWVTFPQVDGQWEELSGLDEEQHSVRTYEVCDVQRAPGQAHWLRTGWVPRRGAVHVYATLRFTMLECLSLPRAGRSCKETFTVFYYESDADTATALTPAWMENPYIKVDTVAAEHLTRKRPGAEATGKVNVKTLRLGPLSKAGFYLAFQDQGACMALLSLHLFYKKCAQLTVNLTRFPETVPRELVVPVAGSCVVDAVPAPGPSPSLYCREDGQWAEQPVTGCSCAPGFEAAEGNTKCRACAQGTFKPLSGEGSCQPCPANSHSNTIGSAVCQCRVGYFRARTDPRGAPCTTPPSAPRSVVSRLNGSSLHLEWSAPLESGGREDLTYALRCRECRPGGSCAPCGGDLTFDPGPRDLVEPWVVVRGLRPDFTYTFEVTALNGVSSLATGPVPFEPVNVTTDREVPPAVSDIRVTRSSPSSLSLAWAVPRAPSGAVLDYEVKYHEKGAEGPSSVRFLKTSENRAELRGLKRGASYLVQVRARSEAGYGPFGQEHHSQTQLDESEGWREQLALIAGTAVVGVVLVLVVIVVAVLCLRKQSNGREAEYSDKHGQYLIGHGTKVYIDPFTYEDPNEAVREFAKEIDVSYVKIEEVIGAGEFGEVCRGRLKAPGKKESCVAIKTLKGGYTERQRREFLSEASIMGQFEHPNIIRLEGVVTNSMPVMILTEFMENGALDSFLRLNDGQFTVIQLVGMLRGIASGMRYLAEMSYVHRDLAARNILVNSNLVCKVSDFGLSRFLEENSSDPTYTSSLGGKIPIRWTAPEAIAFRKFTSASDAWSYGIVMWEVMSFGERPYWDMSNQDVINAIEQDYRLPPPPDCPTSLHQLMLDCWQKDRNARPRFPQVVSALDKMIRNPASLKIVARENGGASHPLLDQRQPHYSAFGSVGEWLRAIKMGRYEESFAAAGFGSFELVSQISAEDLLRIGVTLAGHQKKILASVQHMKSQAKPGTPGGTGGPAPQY

[6] = target: Serine/threonine-protein kinase 4 (Homo sapiens) (UniProt Q13043); test: Inhibition of human full length recombinant MST1 assessed as residual activity at 1 uM using KKSRGDYMTMQIG as substrate incubated for 40 mins in presence of [gamma 33P]-ATP by radiometric scintillation counting assay relative to control; in short: as §1
Sequence of Serine/threonine-protein kinase 4 (Homo sapiens) (Q13043 whole entry): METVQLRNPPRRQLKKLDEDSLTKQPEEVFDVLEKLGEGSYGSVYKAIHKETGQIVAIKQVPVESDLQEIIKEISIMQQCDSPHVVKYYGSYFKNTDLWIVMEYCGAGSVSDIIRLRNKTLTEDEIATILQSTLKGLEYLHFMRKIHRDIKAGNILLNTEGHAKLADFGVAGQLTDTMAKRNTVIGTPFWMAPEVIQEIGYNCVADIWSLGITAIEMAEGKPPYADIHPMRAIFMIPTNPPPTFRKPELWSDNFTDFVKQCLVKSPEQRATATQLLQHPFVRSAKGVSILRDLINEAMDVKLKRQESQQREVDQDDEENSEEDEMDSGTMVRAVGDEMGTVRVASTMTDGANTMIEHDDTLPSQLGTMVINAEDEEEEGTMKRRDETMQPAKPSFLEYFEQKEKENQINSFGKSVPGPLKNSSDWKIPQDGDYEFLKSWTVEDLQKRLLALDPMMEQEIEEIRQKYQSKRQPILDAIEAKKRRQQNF

[7] = target: Calcium/calmodulin-dependent protein kinase type 1G (Homo sapiens) (UniProt Q96NX5); test: Inhibition of recombinant full length human CaMK1gamma assessed as residual activity at 1 uM using KKLRRTLSFAEPG as substrate incubated for 40 mins in presence of [gamma-33ATP] by radiometric scintillation counting analysis relative to control; in short: as §1
Sequence of Calcium/calmodulin-dependent protein kinase type 1G (Homo sapiens) (Q96NX5 whole entry): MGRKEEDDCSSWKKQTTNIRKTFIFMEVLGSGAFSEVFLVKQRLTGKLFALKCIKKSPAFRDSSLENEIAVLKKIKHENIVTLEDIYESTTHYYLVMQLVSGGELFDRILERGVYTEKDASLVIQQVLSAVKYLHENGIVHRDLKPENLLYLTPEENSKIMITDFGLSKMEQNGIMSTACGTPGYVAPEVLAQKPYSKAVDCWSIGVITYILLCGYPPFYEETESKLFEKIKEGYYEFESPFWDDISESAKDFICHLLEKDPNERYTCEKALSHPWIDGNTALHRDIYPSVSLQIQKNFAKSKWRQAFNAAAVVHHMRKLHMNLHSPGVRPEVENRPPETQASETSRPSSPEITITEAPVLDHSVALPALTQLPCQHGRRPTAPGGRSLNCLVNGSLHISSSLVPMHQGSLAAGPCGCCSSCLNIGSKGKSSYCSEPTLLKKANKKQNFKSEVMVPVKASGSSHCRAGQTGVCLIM

[8] = target: Serine/threonine-protein kinase mTOR (Homo sapiens) (UniProt P42345); test: Inhibition of human full length recombinant MTOR assessed as residual activity at 1 uM incubated for 40 mins in presence of [gamma 33P]-ATP by radiometric scintillation counting assay relative to control; in short: as §1
[9] = target: Mitogen-activated protein kinase 14 (Homo sapiens) (UniProt Q16539); test: Inhibition of recombinant human full length SAPK2a assessed as residual activity at 1 uM using myelin basic protein as substrate measured after 40 mins in presence of [gamma33P]ATP by scintillation counting method relative to control; in short: as §1
Sequence of Mitogen-activated protein kinase 14 (Homo sapiens) (Q16539 whole entry): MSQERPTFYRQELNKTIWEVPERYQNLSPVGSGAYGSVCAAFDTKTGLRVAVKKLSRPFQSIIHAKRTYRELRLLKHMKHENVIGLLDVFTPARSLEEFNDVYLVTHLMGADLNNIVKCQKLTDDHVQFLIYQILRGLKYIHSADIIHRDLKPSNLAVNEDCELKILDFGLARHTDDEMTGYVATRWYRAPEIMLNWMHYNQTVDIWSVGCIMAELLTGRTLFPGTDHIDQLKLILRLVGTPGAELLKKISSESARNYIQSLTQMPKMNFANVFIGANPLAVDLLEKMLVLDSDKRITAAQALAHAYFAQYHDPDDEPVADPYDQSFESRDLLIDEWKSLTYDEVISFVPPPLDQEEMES

[10] = target: Epidermal growth factor receptor (Homo sapiens) (UniProt P00533); test: Inhibition of human recombinant EGFR (696 to end residues) assessed as residual activity at 1 uM using poly(Glu, Tyr) 4:1 as substrate incubated for 40 mins in presence of [gamma 33P]-ATP by radiometric scintillation counting assay relative to control; in short: as §1
[11] = target: Eukaryotic elongation factor 2 kinase (Homo sapiens) (UniProt O00418); test: Inhibition of human eEF-2K (2 to end residues) assessed as residual activity at 1 uM using RKKFGESEKTKTKEFL as substrate incubated for 40 mins in presence of [gamma 33P]-ATP by radiometric scintillation counting assay relative to control; in short: as §1
Sequence of Eukaryotic elongation factor 2 kinase (Homo sapiens) (O00418 whole entry): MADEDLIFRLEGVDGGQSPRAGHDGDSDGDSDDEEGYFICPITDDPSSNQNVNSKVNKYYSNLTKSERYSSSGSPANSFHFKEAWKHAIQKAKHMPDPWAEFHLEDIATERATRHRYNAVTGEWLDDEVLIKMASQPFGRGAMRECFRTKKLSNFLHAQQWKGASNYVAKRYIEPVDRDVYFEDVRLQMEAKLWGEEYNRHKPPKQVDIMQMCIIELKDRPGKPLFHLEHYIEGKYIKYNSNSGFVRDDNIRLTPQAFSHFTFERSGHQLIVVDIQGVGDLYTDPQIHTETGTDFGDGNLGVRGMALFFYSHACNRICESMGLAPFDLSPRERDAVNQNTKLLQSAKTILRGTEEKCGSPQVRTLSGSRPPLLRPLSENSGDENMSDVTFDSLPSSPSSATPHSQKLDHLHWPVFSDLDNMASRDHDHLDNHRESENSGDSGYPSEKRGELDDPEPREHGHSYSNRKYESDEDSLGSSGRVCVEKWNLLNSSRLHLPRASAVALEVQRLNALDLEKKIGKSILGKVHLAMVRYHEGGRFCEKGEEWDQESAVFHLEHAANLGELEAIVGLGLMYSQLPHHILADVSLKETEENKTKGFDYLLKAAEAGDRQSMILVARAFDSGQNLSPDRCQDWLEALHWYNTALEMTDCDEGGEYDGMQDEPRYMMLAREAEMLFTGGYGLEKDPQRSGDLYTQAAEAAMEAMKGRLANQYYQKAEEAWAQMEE

O=S(=O)(N[C@@H](CO)Cc1c[nH]c2ccccc12)c1ccc(-c2ccnc3[nH]ccc23)cc1
Activity [1]: > 75% | Activity [2]: > 75% | Activity [3]: > 75% | Activity [4]: 4% | Activity [5]: > 75% | Activity [6]: > 75% | Activity [7]: > 75% | Activity [8]: > 75% | Activity [9]: > 75% | Activity [10]: > 75% | Activity [11]: > 75%
